# According to ChEMBL document CHEMBL3525906, “A comprehensive assessment of repaglinide metabolic pathways: impact of choice of in vitro system and relative enzyme contribution to in vitro clearance” (Drug Metab Dispos, 2012):
# T1: Cytochrome P450 2C8 (Homo sapiens, UniProt P10632)
# T1 sequence (P10632 whole entry): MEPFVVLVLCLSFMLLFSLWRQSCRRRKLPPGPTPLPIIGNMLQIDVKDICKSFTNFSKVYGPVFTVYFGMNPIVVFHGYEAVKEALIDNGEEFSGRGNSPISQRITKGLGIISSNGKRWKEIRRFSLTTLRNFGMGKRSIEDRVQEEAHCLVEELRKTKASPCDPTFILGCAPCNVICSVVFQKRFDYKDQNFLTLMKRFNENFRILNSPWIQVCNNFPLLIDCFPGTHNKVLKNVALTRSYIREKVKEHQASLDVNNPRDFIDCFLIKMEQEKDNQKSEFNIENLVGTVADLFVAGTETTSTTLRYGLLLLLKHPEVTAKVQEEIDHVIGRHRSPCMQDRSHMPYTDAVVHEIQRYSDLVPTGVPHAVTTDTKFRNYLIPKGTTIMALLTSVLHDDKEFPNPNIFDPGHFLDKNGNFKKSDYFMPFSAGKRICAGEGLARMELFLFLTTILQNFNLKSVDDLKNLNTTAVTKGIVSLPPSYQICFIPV
# Legend:
# [1] = Retention time of the compound by LC-MS/MS method; format: physicochemical
# [2] = Unbound intrinsic clearance in human hepatic S9 fraction assessed as 10 uM disulfiram-mediated inhibition of 2-despiperidyl-2-(5-carboxypentylamine) repaglinide formation at 0.5 to 150 uM by LC-MS/MS method; format: tissue-based, Liver; conditions: s9, 150 µM
# Cytochrome P450 2C8 = target: T1, Cytochrome P450 2C8; assay: Drug metabolism assessed as human recombinant CYP2C8-mediated metabolite formation at 0.5 to 150 uM by LC-MS/MS method; format: ADME; conditions: recombinant enzyme
# Method in brief: (§1)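 Recombinant P450 (CYP2C8 50, CYP3A4 30, CYP3A5 100; units not given) incubated 10 min at 37°C with repaglinide (8 concentrations, 0.5–150 μM) in 0.1 M phosphate pH 7.4, 10 mM MgCl2, NADPH-regenerating system (1 mM NADP+, isocitrate/isocitrate dehydrogenase). Quenched with ice-cold methanol plus indomethacin internal standard. M1, M2, M4 quantified by LC-MS/MS against authentic standards. Michaelis-Menten fit; mean ± SD, n=3.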
# [3] = Unbound intrinsic clearance in human hepatic S9 fraction assessed as IC50 for disulfiram-mediated inhibition of 2-despiperidyl-2-(5-carboxypentylamine) repaglinide formation at 10, 25 and 50 uM by LC-MS/MS method
# Cytochrome P450 3A4 = Cytochrome P450 3A4 (Homo sapiens, UniProt P08684); assay: Drug metabolism assessed as human recombinant CYP3A4-mediated metabolite formation at 0.5 to 150 uM by LC-MS/MS method; format: ADME; conditions: recombinant enzyme; method in brief: as §1
# Chain of Cytochrome P450 3A4 (P08684 whole entry): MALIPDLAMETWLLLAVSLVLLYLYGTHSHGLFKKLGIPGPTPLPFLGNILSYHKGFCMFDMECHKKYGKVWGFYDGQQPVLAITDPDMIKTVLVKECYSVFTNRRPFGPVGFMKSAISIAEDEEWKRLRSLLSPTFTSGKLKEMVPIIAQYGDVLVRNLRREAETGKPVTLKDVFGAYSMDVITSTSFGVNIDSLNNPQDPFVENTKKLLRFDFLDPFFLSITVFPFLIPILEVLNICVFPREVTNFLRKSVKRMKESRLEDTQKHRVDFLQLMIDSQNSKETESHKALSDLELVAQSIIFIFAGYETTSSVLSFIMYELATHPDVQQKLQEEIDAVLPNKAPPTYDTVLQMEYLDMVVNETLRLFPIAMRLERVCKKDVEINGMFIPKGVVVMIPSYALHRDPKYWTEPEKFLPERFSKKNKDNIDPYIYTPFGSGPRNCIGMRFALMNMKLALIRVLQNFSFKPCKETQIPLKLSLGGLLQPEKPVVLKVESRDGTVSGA
# Cytochrome P450 3A5 = Cytochrome P450 3A5 (Homo sapiens, UniProt P20815); assay: Drug metabolism assessed as human recombinant CYP3A5-mediated metabolite formation at 0.5 to 150 uM by LC-MS/MS method; format: ADME; conditions: recombinant enzyme; method in brief: as §1
# [4] = Ratio of human recombinant CYP2C8-mediated unbound intrinsic clearance to human recombinant CYP3A4-mediated unbound intrinsic clearance; format: ADME; conditions: recombinant enzyme
# Homo sapiens [5] = species on record: Homo sapiens; assay: Unbound intrinsic clearance in human hepatic S9 fraction assessed as ketoconazole-mediated inhibition of 3'-hydroxy repaglinide intrinsic clearance at 0.5 to 150 uM by LC-MS/MS method
# [6] = Ratio of human recombinant CYP2C8-mediated unbound intrinsic clearance to human recombinant CYP3A5-mediated unbound intrinsic clearance; format: ADME; conditions: recombinant enzyme
# Homo sapiens [7] = species on record: Homo sapiens; assay: Unbound intrinsic clearance in human hepatic S9 fraction assessed as gemfibrozil glucuronide-mediated inhibition of 2-despiperidyl-2-amino repaglinide intrinsic clearance at 0.5 to 150 uM by LC-MS/MS method
# [8] = Ratio of human recombinant CYP3A4-mediated unbound intrinsic clearance to human recombinant CYP2C8-mediated unbound intrinsic clearance; format: ADME; conditions: recombinant enzyme
# [9] = Ratio of human recombinant CYP3A4-mediated unbound intrinsic clearance to human recombinant CYP3A5-mediated unbound intrinsic clearance; format: ADME; conditions: recombinant enzyme
# [10] = substrate: CCOc1cc(CC(=O)N[C@@H](CC(C)C)c2ccccc2N2CCCCC2)ccc1C(=O)O; assay: Activity of human recombinant CYP2C8 expressed in insect cells assessed as enzyme-mediated 2-despiperidyl-2-amino repaglinide formation by LC-MS/MS method; format: ADME; method in brief: as §1
# [11] = substrate: CCOc1cc(CC(=O)N[C@@H](CC(C)C)c2ccccc2N2CCCCC2)ccc1C(=O)O; assay: Activity of human recombinant CYP2C8 expressed in insect cells assessed as enzyme-mediated 2-despiperidyl-2-amino repaglinide formation per picomole of protein at 0.5 to 150 uM by LC-MS/MS method; format: ADME; method in brief: as §1
# [12] = substrate: CCOc1cc(CC(=O)N[C@@H](CC(C)C)c2ccccc2N2CCCCC2)ccc1C(=O)O; assay: Activity of human recombinant CYP2C8 expressed in insect cells assessed as enzyme-mediated 3'-hydroxy repaglinide formation by LC-MS/MS method; format: ADME; method in brief: as §1
# [13] = substrate: CCOc1cc(CC(=O)N[C@@H](CC(C)C)c2ccccc2N2CCCCC2)ccc1C(=O)O; assay: Activity of human recombinant CYP2C8 expressed in insect cells assessed as enzyme-mediated 3'-hydroxy repaglinide formation per picomole of protein at 0.5 to 150 uM by LC-MS/MS method; format: ADME; method in brief: as §1
# [14] = substrate: CCOc1cc(CC(=O)N[C@@H](CC(C)C)c2ccccc2N2CCCCC2)ccc1C(=O)O; assay: Activity of human recombinant CYP3A5 expressed in insect cells assessed as enzyme-mediated 3'-hydroxy repaglinide formation per picomole of protein at 0.5 to 150 uM by LC-MS/MS method; format: ADME; method in brief: as §1
# [15] = substrate: CCOc1cc(CC(=O)N[C@@H](CC(C)C)c2ccccc2N2CCCCC2)ccc1C(=O)O; assay: Activity of human recombinant CYP3A5 expressed in insect cells assessed as enzyme-mediated 2-despiperidyl-2-amino repaglinide formation per picomole of protein at 0.5 to 150 uM by LC-MS/MS method; format: ADME; method in brief: as §1
# [16] = substrate: CCOc1cc(CC(=O)N[C@@H](CC(C)C)c2ccccc2N2CCCCC2)ccc1C(=O)O; assay: Activity of human recombinant CYP3A5 expressed in insect cells assessed as enzyme-mediated 2-despiperidyl-2-amino repaglinide formation by LC-MS/MS method; format: ADME; method in brief: as §1
molecule,measurement,setting,value
COc1ccc2c(c1)c(CC(=O)O)c(C)n2C(=O)c1ccc(Cl)cc1 [INDOMETHACIN],Retention_time,[1],3 min
CCOc1cc(CC(=O)N[C@@H](CC(C)C)c2ccccc2NCCCCC(=O)O)ccc1C(=O)O,inhibition (INH),[2],89%
same,Drug metabolism,Cytochrome P450 2C8,< 1 nM
same,Retention_time,[1],2.8 min
same,IC50,[3],1200 nM
same,Drug metabolism,Cytochrome P450 3A4,< 1 nM
same,Drug metabolism,Cytochrome P450 3A5,< 1 nM
CCOc1cc(CC(=O)N[C@@H](CC(C)C)c2ccccc2N2CCCCC2)ccc1C(=O)O[C@@H]1O[C@H](C(=O)O)[C@@H](O)[C@H](O)[C@H]1O,Retention_time,[1],3.4 min
CCOc1cc(CC(=O)N[C@@H](CC(C)C)c2ccccc2N2CCCC(O)C2)ccc1C(=O)O (stereo partly drawn),Ratio,[4],35
same,inhibition (INH),Homo sapiens [5],< 30%
same,Ratio,[6],360
same,Retention_time,[1],2.9 min
CCOc1cc(CC(=O)N[C@@H](CC(C)C)c2ccccc2N)ccc1C(=O)O,inhibition (INH),Homo sapiens [7],< 30%
same,Ratio,[8],32
same,Ratio,[9],85
same,Retention_time,[1],2.7 min
Cytochrome P450 2C8 (Homo sapiens) (protein) MEPFVVLVLCLSFMLLFSLWRQSCRRRKLPPGPTPLPIIGNMLQIDVKDICKSFTNFSKVYGPVFTVYFGMNPIVVFHGYEAVKEALIDNGEEFSGRGNSPISQRITKGLGIISSNGKRWKEIRRFSLTTLRNFGMGKRSIEDRVQEEAHCLVEELRKTKASPCDPTFILGCAPCNVICSVVFQKRFDYKDQNFLTLMKRFNENFRILNSPWIQVCNNFPLLIDCFPGTHNKVLKNVALTRSYIREKVKEHQASLDVNNPRDFIDCFLIKMEQEKDNQKSEFNIENLVGTVADLFVAGTETTSTTLRYGLLLLLKHPEVTAKVQEEIDHVIGRHRSPCMQDRSHMPYTDAVVHEIQRYSDLVPTGVPHAVTTDTKFRNYLIPKGTTIMALLTSVLHDDKEFPNPNIFDPGHFLDKNGNFKKSDYFMPFSAGKRICAGEGLARMELFLFLTTILQNFNLKSVDDLKNLNTTAVTKGIVSLPPSYQICFIPV,Km,[10],25 µM
same,kcat,[11],0.00133 s⁻¹
same,Km,[12],5.7 µM
same,kcat,[13],0.00583 s⁻¹
Cytochrome P450 3A5 (Homo sapiens) (protein) MDLIPNLAVETWLLLAVSLVLLYLYGTRTHGLFKRLGIPGPTPLPLLGNVLSYRQGLWKFDTECYKKYGKMWGTYEGQLPVLAITDPDVIRTVLVKECYSVFTNRRSLGPVGFMKSAISLAEDEEWKRIRSLLSPTFTSGKLKEMFPIIAQYGDVLVRNLRREAEKGKPVTLKDIFGAYSMDVITGTSFGVNIDSLNNPQDPFVESTKKFLKFGFLDPLFLSIILFPFLTPVFEALNVSLFPKDTINFLSKSVNRMKKSRLNDKQKHRLDFLQLMIDSQNSKETESHKALSDLELAAQSIIFIFAGYETTSSVLSFTLYELATHPDVQQKLQKEIDAVLPNKAPPTYDAVVQMEYLDMVVNETLRLFPVAIRLERTCKKDVEINGVFIPKGSMVVIPTYALHHDPKYWTEPEEFRPERFSKKKDSIDPYIYTPFGTGPRNCIGMRFALMNMKLALIRVLQNFSFKPCKETQIPLKLDTQGLLQPEKPIVLKVDSRDGTLSGE,kcat,[14],0.000833 s⁻¹
same,kcat,[15],0.00133 s⁻¹
same,Km,[16],66 µM
